Consider 7 compounds from ChEMBL document CHEMBL2412978, “Effect of ring-constrained phenylpropyloxyethylamines on sigma receptors” (Bioorg Med Chem, 2013).

Each structure is given as a SMILES string. Calls of active or inactive are those of the source. The rule behind the calls is not given here.

Experiment [1] can be described thus: Displacement of [3H]di-o-tolylguanidine from sigma 2 receptor in rat brain homogenates after 120 mins by liquid scintillation counting. The experiment is classed as tissue-based.
Experiment [2] has as its system Mus musculus. The experiment can be described thus: Anticonvulsant activity in Swiss Webster mouse assessed as reversal of cocaine-induced loss of righting reflexes at 30 mg/kg, ip administered 15 mins before cocaine challenge measured after 30 mins. The experiment is classed as functional, organism-based. Details: dose 30 mg/kg. The procedure, abridged: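 Male Swiss Webster mice, n = 10/group, given test compound ip (0, 1, 10 or 30 mg/kg) 15 min before a convulsive dose of cocaine (70 mg/kg ip). Animals observed for convulsions for 30 min after cocaine injection. Groups compared by Fisher's exact test.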

A further experiment is filed under the species Rattus norvegicus. The experiment can be described thus: Selectivity ratio of Ki for sigma 2 receptor in rat brain homogenates to Ki for sigma 1 receptor in rat brain homogenates. The experiment is classed as tissue-based.
Experiment [3] has as its target Kappa-type opioid receptor (Homo sapiens, UniProt P41145). The experiment can be described thus: Displacement of [3H]U69,593 from human kappa opioid receptor expressed in CHO cells after 120 mins by liquid scintillation counting. Format: cell-based. In short, it runs like this:
(§1)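 Membranes from CHO cells stably expressing human μ, δ or κ opioid receptor. Radioligands: μ 1.3 nM [3H]DAMGO, δ 1.2 nM [3H]DPDPE, κ 1.7 nM [3H]U69,593; nonspecific with 1 μM of the matching unlabelled ligand.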

For experiment [4], the system named is Mus musculus. The experiment can be described thus: Anticonvulsant activity in ip dosed Swiss Webster mouse assessed as reversal of cocaine-induced loss of righting reflexes administered 15 mins before cocaine challenge measured after 30 mins. The experiment is classed as functional, organism-based. The procedure, abridged: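 Male Swiss Webster mice, n = 10 per group, given test compound ip (0–30 mg/kg range across doses including vehicle 0) 15 min before convulsive cocaine 70 mg/kg ip. Animals watched 30 min after cocaine for occurrence of convulsions; groups compared by Fisher's exact test.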

In the next experiment the target is Mu-type opioid receptor (Homo sapiens, UniProt P35372). The experiment can be described thus: Displacement of [3H]DAMGO from human mu opioid receptor expressed in CHO cells after 120 mins by liquid scintillation counting. Format: cell-based. In short, it runs like this: as §1
Chain of Mu-type opioid receptor (P35372 whole entry): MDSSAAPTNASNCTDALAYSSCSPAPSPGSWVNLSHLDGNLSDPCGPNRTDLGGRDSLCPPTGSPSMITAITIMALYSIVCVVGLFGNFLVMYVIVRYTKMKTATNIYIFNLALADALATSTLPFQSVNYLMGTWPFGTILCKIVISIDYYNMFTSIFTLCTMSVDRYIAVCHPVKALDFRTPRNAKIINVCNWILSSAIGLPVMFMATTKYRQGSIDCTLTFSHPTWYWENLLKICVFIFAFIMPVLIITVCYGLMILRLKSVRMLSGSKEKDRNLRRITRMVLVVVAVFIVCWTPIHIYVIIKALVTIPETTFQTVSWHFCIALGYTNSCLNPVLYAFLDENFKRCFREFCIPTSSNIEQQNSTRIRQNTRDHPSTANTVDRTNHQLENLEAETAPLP

Chain of Kappa-type opioid receptor (P41145 whole entry): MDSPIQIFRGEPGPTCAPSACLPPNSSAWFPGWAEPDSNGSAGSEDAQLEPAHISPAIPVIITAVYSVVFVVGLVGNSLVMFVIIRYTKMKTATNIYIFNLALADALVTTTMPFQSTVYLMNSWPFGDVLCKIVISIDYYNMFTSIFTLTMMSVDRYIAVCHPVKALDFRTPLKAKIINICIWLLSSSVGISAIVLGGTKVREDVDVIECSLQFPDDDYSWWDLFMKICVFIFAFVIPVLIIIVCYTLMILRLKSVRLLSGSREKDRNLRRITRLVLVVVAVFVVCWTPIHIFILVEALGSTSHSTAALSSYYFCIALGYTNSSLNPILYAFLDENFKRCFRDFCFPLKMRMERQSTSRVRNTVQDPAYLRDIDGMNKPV

In experiment [1], `CN(CCCc1ccccc1)[C@H]1CCCC[C@@H]1OCCCc1ccccc1` (racemic) had a Ki of over 10000 nM.

Turning to `CN(CCc1ccccc1)[C@H]1CCCC[C@@H]1O` (relative stereo), the Ki in experiment [1] amounted to 220 nM. The outcome in the experiment on Mus musculus [2] was Active. Also, in the experiment filed under Rattus norvegicus, the Ratio Ki was 2.

`CN(C)[C@H]1CCCC[C@@H]1OC/C=C/c1ccccc1` (relative stereo) yielded an inhibitory constant (Ki) in experiment [1] of 1100 nM. Besides, the Ratio Ki in the experiment filed under Rattus norvegicus is 240.

As to `CN(C)[C@H]1CCCC[C@@H]1OCCCc1ccccc1` (relative stereo), in experiment [1], the inhibitory constant (Ki) stood at 3800 nM. Besides, the Ratio Ki in the experiment filed under Rattus norvegicus came out at 65.

For the compound `CN(CCc1ccccc1)[C@H]1CCCC[C@@H]1OCCCc1ccccc1` (relative stereo), the values for the Ki in experiment [1] and in experiment [3] were 570 nM and 21000 nM, respectively. Also, the Ratio Ki in the experiment filed under Rattus norvegicus came out at 7.

In experiment [1], `c1ccc(CCN2CCCCC2)cc1` [1-PHENETHYLPIPERIDINE] registered a Ki of 140 nM. In addition, in the experiment filed under Rattus norvegicus, the Ratio Ki worked out at 5.

Take `CN(CCCc1ccccc1)[C@H]1CCCC[C@@H]1O` (relative stereo): the inhibition constant (Ki) in experiment [1] was 6.7 nM; on Mu-type opioid receptor it was over 10000 nM. The Activity entry in the experiment with Mus musculus [4] is “Dose-dependent effect”. Moreover, the Ratio Ki in the experiment filed under Rattus norvegicus came to 0.4.
